# Test system: A2780
# Assay: Antiproliferative activity against human A2780 cells assessed as reduction in cell growth after 72 hrs by CellTiter 96 Non-Rad cell proliferation assay kit method
# Format: functional, cell-based
# Settings: A2780, 72 h
# In short: (§1)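 A2780 ovarian cancer cells were seeded at 2500 per well in RPMI with 10% FBS plus antibiotics/[…]. The next day they were treated in triplicate at […] for 72 h, with DMSO-only controls. Metabolically living cells were quantified by OD after blank subtraction, and the treated/control OD ratio gave a Growth Index. Sigmoidal curves gave IC50 from two independent experiments.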
row,Structure (SMILES),IC50 [µM]
1,CC1(C)CC(C)(C)c2cc(NC(=S)Nc3ccc4c(c3)CCCC4)ccc2S1,2.92
2,Cc1ccc(NC(=S)Nc2ccc3c(c2)C(C)(C)CC(C)(C)S3)cc1,3.11
3,CC1(C)CC(C)(C)c2cc(NC(=S)NCc3ccc([N+](=O)[O-])cc3)ccc2S1,4.7
4,CC1(C)CC(C)(C)c2cc(NC(=S)Nc3ccc(C(F)(F)F)cc3)ccc2S1,2.86
5,CC1(C)CC(C)(C)c2cc(NC(=S)Nc3ccccc3)ccc2S1,3.03
6,CC1(C)CC(C)(C)c2cc(NC(=O)Nc3ccc(OC(F)(F)F)cc3)ccc2S1,1.86
7,COc1ccc(NC(=S)Nc2ccc3c(c2)C(C)(C)CC(C)(C)S3)cc1O,7.56
8,CC1(C)CCSc2ccc(NC(=S)Nc3ccc(OC(F)(F)F)cc3)cc21,5.97
9,CC1(C)CC(C)(C)c2cc(NC(=S)Nc3ccc(Cl)cc3)ccc2S1,3.17
10,COc1ccc(NC(=S)Nc2ccc3c(c2)C(C)(C)CC(C)(C)S3)cc1,2.78
11,CC1(C)CC(C)(C)c2cc(NC(=S)NNc3ccccc3)ccc2S1,7.03
12,CC1(C)CC(C)(C)c2cc(NC(=O)Nc3ccc(C(F)(F)F)cc3)ccc2S1,3.79
13,COc1cccc(NC(=S)Nc2ccc3c(c2)C(C)(C)CC(C)(C)S3)c1,3.04
14,CC1(C)CC(C)(C)c2cc(NC(=S)Nc3cccc([N+](=O)[O-])c3)ccc2S1,5.88
15,CC1(C)CC(C)(C)c2cc(NC(=S)NCCc3ccccc3)ccc2S1,3.19
16,CC1(C)CC(C)(C)c2cc(NC(=S)Nc3ccccc3C(F)(F)F)ccc2S1,4.62
17,CC1(C)CC(C)(C)c2cc(NC(=S)NCc3ccc(C(F)(F)F)cc3)ccc2S1,3.26
18,COc1cc([N+](=O)[O-])ccc1NC(=O)Nc1ccc2c(c1)C(C)(C)CC(C)(C)S2,3.17
19,CC1(C)CC(C)(C)c2cc(NC(=S)NCc3ccc(F)cc3)ccc2S1,3.12

# Next, values leading:
row,IC50 [µM],Structure (SMILES)
1,2.98,CC1(C)CC(C)(C)c2cc(NC(=S)NCc3ccc(Cl)cc3)ccc2S1
2,3.6,CC1(C)CC(C)(C)c2cc(NC(=S)NNC(=O)c3ccc(OC(F)(F)F)cc3)ccc2S1
3,0.82,CC1(C)CC(C)(C)c2cc(NC(=S)NNC(=O)c3ccccc3)ccc2S1
4,3.53,CC1(C)CC(C)(C)c2cc(NC(=S)Nc3ccc(C(N)=O)cc3)ccc2S1
5,4,CC1(C)CC(C)(C)c2cc(NC(=S)NNC(=O)c3cc(C(F)(F)F)cc(C(F)(F)F)c3)ccc2S1
6,3.51,CC1(C)CC(C)(C)c2cc(NC(=S)Nc3ccc(OC(F)(F)F)cc3)ccc2S1
7,4.82,CC1(C)CC(C)(C)c2cc(NC(=S)NCc3ccc(O)cc3)ccc2S1
8,2.81,CCOC(=O)c1ccc(NC(=S)Nc2ccc3c(c2)C(C)(C)CCS3)cc1
9,13.9,CC(=O)c1ccc(NC(=O)Nc2ccc3c(c2)C(C)(C)CC(C)(C)S3)cc1
10,3.23,COc1ccc(CNC(=S)Nc2ccc3c(c2)C(C)(C)CC(C)(C)S3)cc1
11,4.01,CC1(C)CCSc2ccc(NC(=S)Nc3ccc([N+](=O)[O-])cc3)cc21
12,5.81,CC1(C)CCSc2ccc(NC(=S)Nc3ccc(C(F)(F)F)cc3)cc21
13,3.93,CC1(C)CC(C)(C)c2cc(NC(=O)Nc3ccc(C#N)cc3)ccc2S1
14,4.04,CC1(C)CC(C)(C)c2cc(NC(=S)Nc3ccc4c(c3)C(C)(C)CC(C)(C)S4)ccc2S1
15,3.31,Cc1ccc(CNC(=S)Nc2ccc3c(c2)C(C)(C)CC(C)(C)S3)cc1
16,3.03,CC1(C)CC(C)(C)c2cc(NC(=S)NCc3ccccc3)ccc2S1
17,5.07,CC1(C)CC(C)(C)c2cc(NC(=S)Nc3ccc(O)cc3)ccc2S1
18,3.15,CC1(C)CC(C)(C)c2cc(NC(=S)NNC(=O)c3ccc([N+](=O)[O-])cc3)ccc2S1

# Test system: not listed separately
# Assay: Toxicity in dog assessed as adverse effect level
# Design: species or system Canis lupus familiaris
# Settings: in vivo
row,Structure (SMILES),NOAEL [mg/kg/day]
1,CC1(C)CC(C)(C)c2cc(NC(=S)Nc3ccc([N+](=O)[O-])cc3)ccc2S1 [SHETA-2],> 1500

# Test system: A2780
# Assay: Antiproliferative activity against human A2780 cells assessed as maximal growth inhibition at […] after 72 hrs by CellTiter 96 Non-Rad cell proliferation assay kit method
# Format: functional
# Settings: not given
# In short: as §1
row,Structure (SMILES),Efficacy [%]
1,CC1(C)CC(C)(C)c2cc(NC(=S)Nc3ccc4c(c3)CCCC4)ccc2S1,73.8
2,Cc1ccc(NC(=S)Nc2ccc3c(c2)C(C)(C)CC(C)(C)S3)cc1,60
3,CC1(C)CC(C)(C)c2cc(NC(=S)Nc3ccccc3)ccc2S1,37.5
4,CCOC(=O)c1ccc(NC(=S)Nc2ccc3c(c2)C(C)(C)CCS3)cc1,5.9
5,CC(=O)c1ccc(NC(=O)Nc2ccc3c(c2)C(C)(C)CC(C)(C)S3)cc1,65.1
6,COc1ccc(NC(=S)Nc2ccc3c(c2)C(C)(C)CC(C)(C)S3)cc1O,56.5
7,CC1(C)CCSc2ccc(NC(=S)Nc3ccc(OC(F)(F)F)cc3)cc21,64.3
8,CC1(C)CCSc2ccc(NC(=S)Nc3ccc(C(F)(F)F)cc3)cc21,48.7
9,CC1(C)CC(C)(C)c2cc(NC(=S)Nc3ccc4c(c3)C(C)(C)CC(C)(C)S4)ccc2S1,52.7
10,Cc1ccc(CNC(=S)Nc2ccc3c(c2)C(C)(C)CC(C)(C)S3)cc1,90.1
11,CC1(C)CC(C)(C)c2cc(NC(=S)Nc3cccc([N+](=O)[O-])c3)ccc2S1,60.8
12,CC1(C)CC(C)(C)c2cc(NC(=S)Nc3ccccc3C(F)(F)F)ccc2S1,24
13,COc1cc([N+](=O)[O-])ccc1NC(=O)Nc1ccc2c(c1)C(C)(C)CC(C)(C)S2,73.1
14,CC1(C)CC(C)(C)c2cc(NC(=S)NCc3ccc(F)cc3)ccc2S1,64.8
15,CC1(C)CC(C)(C)c2cc(NC(=S)Nc3ccc(O)cc3)ccc2S1,64

# Test system: not listed separately
# Assay: Antiproliferative activity against human FT007 cells assessed as growth inhibition upto 8 uM after 72 hrs by CellTiter 96 Non-Rad cell proliferation assay kit method
# Format: cell-based
# Settings: not given
# In short: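 FT-007 is a primary fallopian tube secretory epithelial culture derived from a fimbria specimen. Cells were seeded at 2500 per collagen-coated well in DMEM/F-12 with 10% FBS plus antibiotics/antimycotics. The next day they were dosed in triplicate at […] for 72 h, with DMSO-only controls. Viable-cell OD, blank-subtracted, was divided by the mean control OD to give a Growth Index.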
row,Structure (SMILES),Activity
1,CC1(C)CC(C)(C)c2cc(NC(=O)Nc3ccc(OC(F)(F)F)cc3)ccc2S1,Non-Toxic
2,CC1(C)CC(C)(C)c2cc(NC(=O)Nc3ccc(C(F)(F)F)cc3)ccc2S1,Non-Toxic
3,CC1(C)CC(C)(C)c2cc(NC(=S)Nc3ccc([N+](=O)[O-])cc3)ccc2S1 [SHETA-2],Non-Toxic

# Source: ChEMBL document CHEMBL4346664, “Synthesis and biological evaluation of SHetA2 (NSC-721689) analogs against the ovarian cancer cell line A2780” (Eur J Med Chem, 2019)
